Laboratory results as given in ChEMBL document CHEMBL1811815, “Synthesis of new pyrazole derivatives and their anticancer evaluation” (2010).

Tests used:
CAKI-1 = test: Anticancer activity against human Caki1 cells assessed as cell growth at 10^-5 M after 48 hrs by sulforhodamine B assay relative to control; conditions: CAKI-1, 48 h
HOP-92 = test: Anticancer activity against human HOP92 cells assessed as cell growth at 10^-5 M after 48 hrs by sulforhodamine B assay relative to control; conditions: HOP-92, 48 h
NCI-H522 = test: Anticancer activity against human NCI-H522 cells assessed as cell growth at 10^-5 M after 48 hrs by sulforhodamine B assay relative to control; conditions: NCI-H522, 48 h
UACC-62 = test: Anticancer activity against human UACC62 cells assessed as cell growth at 10^-5 M after 48 hrs by sulforhodamine B assay relative to control; conditions: UACC-62, 48 h
ACHN = test: Anticancer activity against human ACHN cells assessed as cell growth at 10^-5 M after 48 hrs by sulforhodamine B assay relative to control
DU-145 [1] = test: Anticancer activity against human DU145 cells assessed as cell growth at 10^-5 M after 48 hrs by sulforhodamine B assay relative to control; conditions: DU-145, 48 h
MDA-MB-435 = test: Anticancer activity against human MDA-MB-435 cells assessed as cell growth at 10^-5 M after 48 hrs by sulforhodamine B assay relative to control; conditions: MDA-MB-435, 48 h
MOLT-4 = test: Anticancer activity against human MOLT4 cells assessed as cell growth at 10^-5 M after 48 hrs by sulforhodamine B assay relative to control; conditions: MOLT-4, 48 h
SR = test: Growth inhibition of human SR cells after 48 hrs by sulforhodamine B assay; type: functional
Procedure, shortened: (§1)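 NCI five-dose assay using 10-fold serial dilutions from 10^-8 to 10^-4 M, compound in DMSO. Cells exposed 48 h at 37 °C, 5% CO2, 100% humidity. Protein measured by sulforhodamine B staining at 515 nm, with time-zero, control and treated readings. GI50 is the concentration where [(Ti−Tz)/(C−Tz)]×100 = 50. It is reported as greater or less than the range bounds when not reached.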

A549 = test: Growth inhibition of human A549 cells after 48 hrs by sulforhodamine B assay; type: functional; conditions: A549, 48 h
Procedure, shortened: as §1

NCI-H322M = test: Growth inhibition of human NCI-H322M cells after 48 hrs by sulforhodamine B assay; type: functional
Procedure, shortened: as §1

NCI-H23 = test: Growth inhibition of human NCI-H23 cells after 48 hrs by sulforhodamine B assay; type: functional; conditions: NCI-H23, 48 h
Procedure, shortened: as §1

HCT-116 [2] = test: Growth inhibition of human HCT116 cells after 48 hrs by sulforhodamine B assay; type: functional; conditions: HCT-116, 48 h
Procedure, shortened: as §1

SF-539 = test: Growth inhibition of human SF539 cells after 48 hrs by sulforhodamine B assay; type: functional; conditions: SF-539, 48 h
Procedure, shortened: as §1

SNB-75 = test: Growth inhibition of human SNB75 cells after 48 hrs by sulforhodamine B assay; type: functional; conditions: SNB-75, 48 h
Procedure, shortened: as §1

SF-295 = test: Growth inhibition of human SF295 cells after 48 hrs by sulforhodamine B assay; type: functional; conditions: SF-295, 48 h
Procedure, shortened: as §1

LOX IMVI = test: Growth inhibition of human LOXIMVI cells after 48 hrs by sulforhodamine B assay; type: functional
Procedure, shortened: as §1

Malme-3M = test: Growth inhibition of human MALME-3M cells after 48 hrs by sulforhodamine B assay; type: functional
Procedure, shortened: as §1

OVCAR-4 = test: Growth inhibition of human OVCAR4 cells after 48 hrs by sulforhodamine B assay; type: functional; conditions: OVCAR-4, 48 h
Procedure, shortened: as §1

OVCAR-8 = test: Growth inhibition of human OVCAR8 cells after 48 hrs by sulforhodamine B assay; type: functional; conditions: OVCAR-8, 48 h
Procedure, shortened: as §1

NCI/ADR-RES = test: Growth inhibition of human NCI/ADR-RES cells after 48 hrs by sulforhodamine B assay; type: functional
Procedure, shortened: as §1

OVCAR-3 = test: Growth inhibition of human OVCAR3 cells after 48 hrs by sulforhodamine B assay; type: functional; conditions: OVCAR-3, 48 h
Procedure, shortened: as §1

SK-OV-3 = test: Growth inhibition of human SKOV3 cells after 48 hrs by sulforhodamine B assay; type: functional; conditions: SK-OV-3, 48 h
Procedure, shortened: as §1

RXF 393 = test: Growth inhibition of human RXF393 cells after 48 hrs by sulforhodamine B assay; type: functional; conditions: RXF 393, 48 h
Procedure, shortened: as §1

786-0 = test: Growth inhibition of human 786-0 cells after 48 hrs by sulforhodamine B assay; type: functional; conditions: 786-0, 48 h
Procedure, shortened: as §1

UO-31 = test: Growth inhibition of human UO31 cells after 48 hrs by sulforhodamine B assay; type: functional; conditions: UO-31, 48 h
Procedure, shortened: as §1

DU-145 [3] = test: Growth inhibition of human DU145 cells after 48 hrs by sulforhodamine B assay; type: functional; conditions: DU-145, 48 h
Procedure, shortened: as §1

[4] = Growth inhibition of human Hs 578T cells after 48 hrs by sulforhodamine B assay; type: functional
Procedure, shortened: as §1

MDA-MB-231 = test: Growth inhibition of human MDA-MB-231 cells after 48 hrs by sulforhodamine B assay; type: functional; conditions: MDA-MB-231, 48 h
Procedure, shortened: as §1

TK-10 = test: Anticancer activity against human TK10 cells assessed as cell growth at 10^-5 M after 48 hrs by sulforhodamine B assay relative to control; conditions: TK-10, 48 h
HCT-116 [5] = test: Anticancer activity against human HCT116 cells assessed as cell growth at 10^-5 M after 48 hrs by sulforhodamine B assay relative to control; conditions: HCT-116, 48 h
[6] = read-out: pLC50 (the source's name) (converted)

Cn1cc(C(=O)NC(=S)Nc2c(Cl)cccc2Cl)cn1
growth, % of control at 10 µM (CAKI-1): 69.7%

COc1ccc(NC(=S)NC(=O)c2cnn(C)c2)cc1
growth, % of control at 10 µM (HOP-92): 68.7%

Cn1cc(C(=O)NC(=S)Nc2ccc(Cl)cc2)cn1
growth, % of control at 10 µM (NCI-H522): 47.2%

Cn1cc(C(=O)NC(=S)Nc2ccc(Cl)cc2Cl)cn1
growth, % of control at 10 µM (UACC-62): 79.7%

Cc1ccc(NC(=S)NC(=O)c2cnn(C)c2)cc1
growth, % of control at 10 µM (NCI-H522): 62.5%

Cc1cs/c(=N\C(=O)c2cnn(C)c2)n1-c1ccc(Cl)cc1
growth, % of control at 10 µM (ACHN): -11.8% | growth, % of control at 10 µM (DU-145 [1]): 0.3%

Cc1cs/c(=N\C(=O)c2cnn(C)c2)n1-c1ccccc1
growth, % of control at 10 µM (ACHN): -15.7% | growth, % of control at 10 µM (DU-145 [1]): 1.6%

Cc1cc(NC(=S)NC(=O)c2ccccc2)n(-c2ccccc2)n1
growth, % of control at 10 µM (MDA-MB-435): 22.6%

Cc1cccc(C)c1NC(=S)NC(=O)c1cnn(C)c1
growth, % of control at 10 µM (MOLT-4): 40.5%

O=C(NC(=S)Nc1cc(-c2ccc(Br)cc2)n[nH]1)c1ccccc1
GI50 (SR): 11.7 µM | CC50 (SR; [6]): > 100 µM | TGI (SR; read-out: pTGI (converted)): 40.7 µM | GI50 (A549): 2.34 µM | CC50 (A549; [6]): 79.4 µM | TGI (A549; read-out: pTGI (converted)): 14.1 µM | GI50 (NCI-H322M): 4.47 µM | CC50 (NCI-H322M; [6]): > 100 µM | TGI (NCI-H322M; read-out: pTGI (converted)): 44.7 µM | GI50 (NCI-H23): 9.33 µM | CC50 (NCI-H23; read-out: pLC50 (converted)): > 100 µM | TGI (NCI-H23; read-out: pTGI (converted)): 50.1 µM | GI50 (HCT-116 [2]): 1.78 µM | CC50 (HCT-116 [2]; [6]): 24.5 µM | TGI (HCT-116 [2]; read-out: pTGI (converted)): 4.79 µM | GI50 (SF-539): 3.39 µM | CC50 (SF-539; [6]): > 100 µM | TGI (SF-539; read-out: pTGI): > 100 µM | GI50 (SNB-75): 6.17 µM | CC50 (SNB-75; [6]): 89.1 µM | TGI (SNB-75; read-out: pTGI (converted)): 26.9 µM | GI50 (SF-295): 9.77 µM | CC50 (SF-295; [6]): > 100 µM | TGI (SF-295; read-out: pTGI (converted)): 36.3 µM | GI50 (LOX IMVI): 5.5 µM | CC50 (LOX IMVI; [6]): > 100 µM | TGI (LOX IMVI; read-out: pTGI): > 100 µM | GI50 (Malme-3M): 6.61 µM | CC50 (Malme-3M; [6]): > 100 µM | TGI (Malme-3M; read-out: pTGI (converted)): 91.2 µM | GI50 (OVCAR-4): 4.27 µM | CC50 (OVCAR-4; [6]): > 100 µM | TGI (OVCAR-4; read-out: pTGI (converted)): 24 µM | GI50 (OVCAR-8): 4.68 µM | CC50 (OVCAR-8; [6]): 69.2 µM | TGI (OVCAR-8; read-out: pTGI (converted)): 20.9 µM | GI50 (NCI/ADR-RES): 4.9 µM | CC50 (NCI/ADR-RES; [6]): > 100 µM | TGI (NCI/ADR-RES; read-out: pTGI (converted)): 63.1 µM | GI50 (OVCAR-3): 5.01 µM | CC50 (OVCAR-3; [6]): 70.8 µM | TGI (OVCAR-3; read-out: pTGI (converted)): 20.4 µM | GI50 (SK-OV-3): 7.24 µM | CC50 (SK-OV-3; [6]): 52.5 µM | TGI (SK-OV-3; read-out: pTGI (converted)): 21.9 µM | GI50 (RXF 393): 3.16 µM | CC50 (RXF 393; [6]): 47.9 µM | TGI (RXF 393; read-out: pTGI (converted)): 15.1 µM | GI50 (786-0): 3.24 µM | CC50 (786-0; [6]): 47.9 µM | TGI (786-0; read-out: pTGI (converted)): 11.7 µM | GI50 (UO-31): 4.07 µM | CC50 (UO-31; [6]): 85.1 µM | TGI (UO-31; read-out: pTGI (converted)): 21.4 µM | GI50 (DU-145 [3]): 9.33 µM | CC50 (DU-145 [3]; [6]): > 100 µM | TGI (DU-145 [3]; read-out: pTGI): > 100 µM | GI50 [4]: 2.75 µM | CC50 [4, 6]: > 100 µM | TGI ([4]; read-out: pTGI (converted)): 33.9 µM | GI50 (MDA-MB-231): 3.8 µM | CC50 (MDA-MB-231; [6]): > 100 µM | TGI (MDA-MB-231; read-out: pTGI (converted)): 22.4 µM | growth, % of control at 10 µM (TK-10): -19.9% | growth, % of control at 10 µM (HCT-116 [5]): 1% | growth, % of control at 10 µM (NCI-H522): 8.9%
